# Source: PubChem BioAssay
# SR-BI HDL uptake – blocks mouse SR-BI lipid uptake from DiI-HDL | ldlA[mSR-BI] CHO cells, DiI-HDL uptake fluorescence, 3 h | actives 0.96% (n = 320,000) | inhibition, % at 12.5 µM | Q61009;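 active = mean replicate inhibition of at least 70% and a set share of replicates each scoring 70 or more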;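 note: 0% = median of neutral control wells and 100% = median of positive control wells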
# Target sequence (Q61009 whole entry, looked up): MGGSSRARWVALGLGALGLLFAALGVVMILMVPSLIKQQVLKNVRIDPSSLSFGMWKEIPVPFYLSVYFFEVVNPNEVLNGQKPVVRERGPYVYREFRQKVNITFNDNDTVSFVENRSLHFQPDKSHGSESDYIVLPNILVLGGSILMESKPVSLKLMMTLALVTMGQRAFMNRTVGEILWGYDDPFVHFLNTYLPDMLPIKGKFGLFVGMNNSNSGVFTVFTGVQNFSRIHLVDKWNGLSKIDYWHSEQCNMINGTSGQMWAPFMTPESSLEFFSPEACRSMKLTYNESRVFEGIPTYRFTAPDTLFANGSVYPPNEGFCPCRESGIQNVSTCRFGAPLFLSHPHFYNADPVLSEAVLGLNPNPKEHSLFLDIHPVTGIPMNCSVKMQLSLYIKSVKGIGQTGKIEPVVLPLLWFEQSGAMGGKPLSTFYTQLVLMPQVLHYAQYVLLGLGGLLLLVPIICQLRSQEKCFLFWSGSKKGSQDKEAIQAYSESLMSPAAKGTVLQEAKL
# Dyrk1A ADPGlo – Dyrk1A (rat) kinase inhibition | Q63470 | ADP-Glo luminescence, NFATc1 peptide | inhibition, % at 12.5 µM | actives 0.43% (n = 310,000) | AID 504441;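 note: plate controls were vehicle with enzyme for no effect and no enzyme for full effect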
# NSD2 HMT inh – inhibitors of human histone methyltransferase NSD2; NSD2 peptide methylation, AlphaScreen, 120 min; O96028; inhibition, % at 12.5 µM; actives 0.54% (n = 310,000)
# SR-BI uptake up – activators of SR-BI mediated HDL lipid uptake; CHO ldlA[mSR-BI] cells, DiI-HDL uptake fluorescence, 3 h; 100 = double the neutral-control signal; activation, % at 12.5 µM; actives 0.096% (n = 320,000); AID 504775;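 active = mean replicate activation of at least 60% and every replicate at or above 60%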;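 note: 0% = median plate neutral-control signal and 100% = twice that signal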
#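 Assay system: CHO ldlA[mSR-BI] cells, LDL receptor-null, SR-BI overexpressing; medium: Ham's F12 with 0.5% BSA, HEPES 25 mM, pH 7.4; also added: DiI-HDL 10 µg/mL; timing: 3 h uptake period with compound, 37 °C; signal: DiI fluorescence, bottom read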
# dFosB act – activators of mouse delta FosB homodimer; actives 0.99% (n = 340,000); purified delta FosB, TAMRA-CDK5 oligo fluorescence polarization; percent of positive-control signal above neutral wells; activation, % at 25 µM; P13346;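 active = mean activation above about 17%, with every replicate also reaching it, limit read from the data, passing the limit was not always enough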
# CDK5 p35 inh – inhibitors of human CDK5/p35 kinase; Q00535+Q15078; Recombinant CDK5/p35, ADP-Glo luminescence, 60 min; inhibition, % at 10 µM; actives 0.01% (n = 330,000); AID 488839;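 active = highest replicate inhibition of at least 50% and at least 75% of replicates reaching 50%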;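 note: plate controls were DMSO neutral control for no effect and GW8510 at 10 µM for full effect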
# Active calls of the source: *; x = no result given. A selection: hits, their analogues and other compounds. The true share with any hit is near 2.5%. Cut-off read from the data, not from the text of the source, unless noted: active = inhibition above about 50%; inactive = the rest.
SMILES,SR-BI HDL uptake,Dyrk1A ADPGlo,NSD2 HMT inh,SR-BI uptake up,dFosB act,CDK5 p35 inh
CC(=O)Nc1cccc(NC(=O)CSc2nc(C3CC3)nc3ccccc23)c1,23.6,4.1,-0.5,-23.6,14.6,1.2
COc1ccc(-c2c(-c3ccc(OC)nc3)c3ccccc3n2C)cc1,77.5*,-0.1,x,-77.5,-4.0,-1.6
O=C(O)CCNc1ccc(NCCC(=O)O)c2c1C(=O)c1ccccc1C2=O,-12.9,29.9,56.2*,12.9,-25.8,1.7
CCCCCCC(=O)Nc1nc(C)c(-c2csc(Nc3cc(OC)ccc3OC)n2)s1,106.5*,5.7,x,-106.5,-3.0,-0.6
O=C(NC1CCCCC1)C(c1ccc(O)c(O)c1)N(C(=O)Cn1nnc2ccccc21)c1cccc(O)c1 (centres undefined),15.4,3.3,-3.4,-15.4,32.0*,2.3
C[C@H](NC(=O)C1CC(=O)N(c2ccc(F)cc2)C1)C(=O)N1CCCCC1 (some centres undefined),-10.1,-1.8,-7.5,10.1,-9.4,1.7
CCN(C[C@H]1N[C@@](CC)(C(=O)OC)[C@H]2C(=O)N(C)C(=O)[C@@H]12)C(=O)C1CCCCC1,-17.8,0.7,x,17.8,-5.2,4.1
CC(=O)C(C(c1ccccc1)N1CCOCC1)N1CCOCC1 (centres undefined),-14.0,x,1.2,14.0,8.1,-0.4
COc1cc(NC(=O)c2cc(C(C)C)on2)c(OC)cc1Cl,81.8*,-0.9,0.4,-81.8,-9.3,0.9
O=C(Cn1nnc(-c2ccccc2)n1)NCc1cccs1,-18.9,-0.7,-2.3,18.9,-5.6,1.0
Oc1cccc(Nc2nc(O)c(/C=C3\C=Nc4ccccc43)s2)c1,59.6,22.7,2.2,-59.6,52.8*,-5.1
CC(=O)NC(c1ccc(F)c(F)c1)c1nc(-c2cccc(C(F)(F)F)c2)cs1 (centres undefined),x,x,2.4,x,x,x
COC(=O)c1ccc(/C=C/c2c(-c3ccc(OC)cc3)oc3ccccc23)cc1,-5.0,2.3,x,5.0,-3.8,0.4
NC(=S)N=Nc1ccc(NN=C(N)N)cc1,9.3,5.8,x,-9.3,29.1*,4.3
Cc1ccc(/C=N/Nc2ccnc3cc(Cl)ccc23)c(C)c1,17.2,0.8,-1.8,-17.2,49.4*,-1.7
O=C(CN1C(=O)/C(=C/c2ccco2)SC1=S)Nc1ccc(C(=O)O)c(O)c1,-15.1,1.9,135.0*,15.1,-6.3,-7.4
COc1ccc(-c2nc(NC(=O)c3ccccc3)sc2-c2ccc([N+](=O)[O-])cc2)cc1,78.5*,0.4,-2.4,-78.5,4.7,0.1
Oc1ccc(/C=N/NC(=S)Nc2cccnc2)c(O)c1O,-3.7,17.6,x,3.7,-4.6,10.8
CCN1CCN(S(=O)(=O)c2ccc(Cl)c(C(=O)N(C)Cc3ccccc3)c2)CC1,12.3,x,0.9,-12.3,-9.7,-1.3
COc1cccc(C2CC(c3cccs3)=NN2C(=O)c2ccco2)c1O (centres undefined),-6.0,6.2,5.2,6.0,-14.1,0.6
COc1ccc(C)cc1NC(=O)C1CCN(C(=O)Cc2ccccc2)CC1,76.3*,x,2.0,-76.3,-7.0,1.9
CCOc1ccccc1NC(=O)CCCNC(=O)Cn1cnc2sc(C)c(C)c2c1=O,72.4*,5.5,-2.8,-72.4,-13.2,-10.0
Cc1ccc(NC(=O)CCS(=O)(=O)c2ccccc2)cc1C,x,x,-0.2,x,x,x
CCOC(=O)c1sc(=NC(=O)c2cc(OC)c(OC)c(OC)c2)n(C)c1C,74.4*,4.5,-2.0,-74.4,-2.2,-1.0
COc1cc(C2C3=C(Nc4nc(N)[nH]c(=O)c42)c2ccccc2C3=O)ccc1O (centres undefined),-11.9,8.7,10.9,11.9,42.8*,-2.7
SMILES,SR-BI HDL uptake,Dyrk1A ADPGlo,NSD2 HMT inh,SR-BI uptake up,dFosB act,CDK5 p35 inh
O=C(Nc1ccc(Cl)cc1)Nc1ccccc1C(=O)N1CCCC1,x,x,-1.6,x,x,x
COc1cccc(-c2nn(C)c3sc(C(=O)Nc4ccc5c(c4)OCCO5)cc23)c1,86.2*,-2.1,x,-86.2,2.7,0.6
O/N=C1/CCc2cccc3cccc1c23,0.4,9.0,-0.3,-0.4,-2.0,3.2
CCCC(C)C(=O)Nc1nc(C)c(-c2csc(Nc3cc(Cl)ccc3C)n2)s1 (centres undefined),82.2*,7.1,x,-82.2,-2.3,-0.6
O=C(CCc1ccccc1)N/N=C/c1cccc(O)c1,-11.7,16.5,-0.7,11.7,1.2,-0.3
COc1cc(/C=N/NC(=O)c2cncc(Br)c2)cc([N+](=O)[O-])c1O,119.7*,4.5,4.8,-119.6,-0.2,0.8
CCn1nc([N+](=O)[O-])c(C(C#N)c2nc3cc(C(F)(F)F)ccc3s2)c(Cl)c1=O (centres undefined),1.3,8.8,53.5*,-1.3,-0.2,0.8
COc1ccccc1/C=N/NC(=O)c1cccc(NC(=O)c2ccccc2Cl)c1,77.1*,6.1,-2.3,-77.1,-7.0,4.7
NC(=O)C1CCN(c2nc(-c3cccnc3)cs2)CC1,-7.6,-2.3,x,7.6,32.7*,0.0
O=C(Nc1ccccc1N1CCCC1)c1cccc(-c2cc3ccccc3oc2=O)c1,36.1,0.8,1.0,-36.1,-6.6,-1.6
COc1ccc(/C=N/NC(=O)c2cccc([N+](=O)[O-])c2)c2ccccc12,75.3*,1.4,-4.1,-75.3,-12.5,-1.0
COC(=O)C1(CC2CC(c3cccc(Br)c3)=NO2)CCN(C(=O)OC(C)(C)C)CC1 (centres undefined),36.3,7.5,x,-36.3,-9.1,-0.9
COc1cccc(-c2c(-c3cc(OC)cc(OC)c3)n(C)c3ccc(-c4ccc5[nH]ccc5c4)cc23)c1,63.2,6.5,x,-63.2,-3.6,0.9
CC1=C(C(=O)Nc2cc(C(=O)N3CCN(c4cccc(C)c4C)CC3)ccc2C)SCCO1,55.2,x,7.8,-55.2,-15.1,x
CCCN(C(=O)Cn1nc(C)c([N+](=O)[O-])c1C)c1c(N)n(Cc2ccccc2)c(=O)[nH]c1=O,6.6,-1.4,-1.7,-6.6,18.1*,-0.1
O=C(Nc1cc(Br)ccc1O)c1cnn2c(C(F)F)cc(C3CC3)nc12,76.7*,-4.1,-0.2,-76.7,-2.2,-0.6
O=C1C2CCCN2C(c2ccc(F)cc2)N1c1ccc(Cl)cc1 (centres undefined),-16.0,8.3,x,16.0,3.3,1.7
Oc1ccccc1C=NNc1nc2ccccc2s1,101.0*,x,2.2,-101.0,-4.7,0.1
Cc1occc1C(=O)N/N=C/C1=C(N2CCOCC2)C(=C\c2ccc(Cl)cc2)/CC1,x,-2.5,1.2,x,-6.4,2.3
COc1ccc(C(=O)N(C)Cc2cnn(Cc3ccccc3)c2)cc1S(=O)(=O)N1CCOCC1,-2.6,x,-2.2,2.6,-6.8,-4.1
Cc1cccc(N2C(=O)N3[C@H](c4ccc(Br)cc4)[C@@H]4C(=O)N(C(C)(C)C)C(=O)[C@@H]4[C@]3(C)C2=O)c1,-60.1,5.5,x,60.1*,-3.1,0.3
